Where a SMILES comes first, the peptide text is derived from it. Bridges are numbered along the chain shown (N, C = ends). The star is where a group is joined. DOTA = O=C(O)CN1CCN(CC(=O)O)CCN(CC(=O)*)CCN(CC(=O)O)CC1
Tests used:
Probe stability in PBS = assay type: physicochemical; conditions: PBS pH 7.4, 37°C, 3.7 MBq in 0.5 mL, HPLC
Procedure, shortened: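 Radiolabeled peptide (3.7 MBq) was added to 0.5 mL PBS and held at 37°C for 1, 6 and 24 h. At each time an aliquot was taken and radiochemical purity was measured by radio-HPLC on a C18 reversed-phase column, with UV at 214/254 nm. Results are given as % intact tracer.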

[1] = system: U87MG human glioblastoma cells; test: Cell efflux; assay type: cell-based; conditions: after 2 h efflux incubation
Procedure, shortened: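 Cells seeded at 2.5×10^5/well 24 h ahead, then loaded with 370 kBq/well radiotracer for 2 h at 37°C to allow internalization. After two PBS washes, cells were kept in culture medium for 15, 30, 60 and 120 min, washed three times with PBS and detached with 0.25% trypsin/0.02% EDTA. Cell-bound activity was gamma counted and expressed as % of added dose after decay correction. Two experiments, triplicate wells.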

in vivo = conditions: female, athymic nude, mouse, 7.4 MBq, total radioactivity
[2] = assay type: physicochemical; conditions: pH 7.4

In the case of `NCCCC[C@@H]1NC(=O)[C@@H]2CCCN2C(=O)[C@H](CC(N)=O)NC(=O)[C@H](CO)NC(=O)[C@H](CC(N)=O)NC(=O)CNC(=O)[C@@H](NC(=O)CN2CCN(CC(=O)O)CCN(CC(=O)O)CCN(CC(=O)O)CC2)CSSC[C@@H](C(N)=O)NC(=O)[C@H](CO)NC1=O` [^64Cu-DOTA-GX1, metal not drawn] ({DOTA}-CGNSNPKSC-NH2; disulfide 1-9; N-terminus and C-terminus assumed), the “percentage of intact tracer in PBS” value (Probe stability in PBS; 6 h incubation) is reported as “more than 95%”, the “percentage of intact tracer in PBS” value (Probe stability in PBS; 24 h incubation) is reported as “more than 91%” and the “radioactivity still associated with the cells” value [1] is reported as 76%. For the same compound, the tissue uptake at 24 h (in vivo; U87MG tumor uptake (biodistribution)) was 6.46 ± 0.29 %ID/g, the tissue uptake at 24 h (in vivo; liver uptake (biodistribution)) was 5.03 ± 0.14 %ID/g and the “octanol/water partition coefficient (log P)” value [2] was −2.42±0.003.
